Results as given in ChEMBL document CHEMBL3792296, “Synthesis and antiproliferative activity of 9-benzylamino-6-chloro-2-methoxy-acridine derivatives as potent DNA-binding ligands and topoisomerase II inhibitors” (Eur J Med Chem, 2016).
Active and inactive are the calls of the source. No cut-off for these calls is given here.

Columns and labels:
[1] = Antiproliferative activity against human HCT116 cells after 48 hrs by MTT assay; assay type: functional, cell-based; details: HCT-116, 48 h
In short: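 MTT assay: cells seeded at 4-8 × 10³ per well, incubated overnight at 37 °C in 5% CO₂, then given fresh medium with graded compound concentrations or equal DMSO for 48 h. MTT (5 mg/mL solution) added for a further 4 h, formazan dissolved in DMSO, absorbance read at 490 nm. Six cancer cell lines tested.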

[2] = target: T1, DNA topoisomerase 1 (Homo sapiens) (UniProt P11387); assay: Inhibition of human topoisomerase 1 assessed as reduction in enzyme-mediated relaxation of supercoiled pBR322 DNA at 50 to 100 uM after 10 to 15 mins by agarose gel electrophoresis
T1 sequence (whole entry): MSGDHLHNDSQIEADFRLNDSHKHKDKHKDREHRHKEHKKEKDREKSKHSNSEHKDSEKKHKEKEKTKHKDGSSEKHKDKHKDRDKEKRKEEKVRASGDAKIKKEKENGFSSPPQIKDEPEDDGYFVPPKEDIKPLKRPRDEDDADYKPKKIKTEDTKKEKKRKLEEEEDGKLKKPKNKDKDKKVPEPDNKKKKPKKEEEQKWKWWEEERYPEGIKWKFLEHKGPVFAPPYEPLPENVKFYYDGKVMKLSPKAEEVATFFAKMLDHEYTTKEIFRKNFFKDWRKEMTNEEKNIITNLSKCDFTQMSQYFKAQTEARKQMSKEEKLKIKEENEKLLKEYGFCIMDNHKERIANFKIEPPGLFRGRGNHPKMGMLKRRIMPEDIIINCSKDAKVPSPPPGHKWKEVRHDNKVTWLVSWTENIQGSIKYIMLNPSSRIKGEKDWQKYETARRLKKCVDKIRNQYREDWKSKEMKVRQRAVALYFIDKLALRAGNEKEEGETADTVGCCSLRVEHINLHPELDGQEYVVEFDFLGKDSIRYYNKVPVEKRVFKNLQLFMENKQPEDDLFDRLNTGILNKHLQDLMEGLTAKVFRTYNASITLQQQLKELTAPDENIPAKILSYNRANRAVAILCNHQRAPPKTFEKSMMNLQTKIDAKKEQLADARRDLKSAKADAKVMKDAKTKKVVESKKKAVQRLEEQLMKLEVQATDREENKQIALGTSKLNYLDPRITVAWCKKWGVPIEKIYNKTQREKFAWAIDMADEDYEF
In short: (§1)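 Relaxation of 500 ng supercoiled pBR322 by 1 unit human Topo I or Topo IIα, with or without compound, in 20 µL reaction buffer at 37 °C for 10-15 min. Reactions stopped with loading buffer, run on 0.8% agarose in TAE at 80 V for 30 min. Gels stained with ethidium bromide 2.5 µg/mL and viewed under UV.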

[3] = target: DNA topoisomerase 2-alpha (Homo sapiens) (UniProt P11388); assay: Inhibition of human recombinant topoisomerase 2-alpha expressed in Escherichia coli assessed as reduction in enzyme-mediated relaxation of supercoiled pBR322 DNA at 10 to 50 uM after 10 to 15 mins by agarose gel electrophoresis; in short: as §1
Calf thymus DNA [4] = assay: Binding affinity to calf thymus DNA after 5 mins by UV-vis spectrophotometry; assay type: nucleic-acid assay; details: Bos taurus
In short: (§2)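 ctDNA at 0-44 µM is added to compound at 10 µM final in Tris-HCl buffer (pH 7.4). UV-vis absorption spectra are recorded after 5 min standing. The binding constant K_b is taken from a plot of absorption data against DNA concentration.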

Calf thymus DNA [5] = assay: Binding affinity to calf thymus DNA assessed as bathochromic shift at 10 uM after 5 mins by UV-vis spectrophotometry; assay type: nucleic-acid assay; details: Bos taurus; in short: as §2
A549 [6] = assay: Induction of apoptosis in human A549 cells assessed as early apoptotic cells at 10 uM after 36 hrs by Annexin V-FITC/propidium iodide staining based FACS analysis (reference value: 0.29%); assay type: functional
In short: (§3)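 A549 cells seeded at 2 × 10⁵ per well, incubated overnight, then treated at 0, 5 or 10 µM. The legend gives 36 or 48 h; the methods section states 24 h. Annexin V-FITC/PI kit staining followed by flow cytometry. Early and late apoptotic cells expressed as cumulative percentage relative to control.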

A549 [7] = assay: Induction of apoptosis in human A549 cells assessed as early apoptotic cells at 5 uM after 48 hrs by Annexin V-FITC/propidium iodide staining based FACS analysis (reference value: 0.94%); assay type: functional; in short: as §3
A549 [8] = assay: Induction of apoptosis in human A549 cells assessed as early apoptotic cells at 10 uM after 48 hrs by Annexin V-FITC/propidium iodide staining based FACS analysis (reference value: 0.94%); assay type: functional; in short: as §3
A549 [9] = assay: Induction of apoptosis in human A549 cells assessed as late apoptotic cells at 10 uM after 48 hrs by Annexin V-FITC/propidium iodide staining based FACS analysis (reference value: 0.62%); assay type: functional; in short: as §3
A549 [10] = assay: Induction of apoptosis in human A549 cells assessed as increase in expression of cleaved caspase 3 at 1 to 2.5 uM after 48 hrs by Western blot analysis; assay type: functional, cell-based
In short: (§4)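 A549 cells grown to 80% confluency, treated with graded concentrations for 48 h, then lysed in Tris-HCl/NaCl/Triton X-100 buffer with protease inhibitors. 40 µg protein resolved on 12 or 15% SDS-PAGE and blotted to PVDF. Primary antibodies used at 1:1000 for 6-8 h, HRP anti-rabbit at 1:2000 for 2 h, ECL detection, β-actin as loading control.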

A549 [11] = assay: Induction of apoptosis in human A549 cells assessed as increase in expression of cleaved caspase 9 at 1 to 2.5 uM after 48 hrs by Western blot analysis; assay type: functional, cell-based; in short: as §4
A549 [12] = assay: Cell cycle arrest in human A549 cells assessed as accumulation at G0/G1 phase at 0.5 uM after 36 hrs by propidium iodide staining based flow cytometry (reference value: 61.65%); assay type: functional
A549 [13] = assay: Cell cycle arrest in human A549 cells assessed as accumulation at G0/G1 phase at 1 uM after 36 hrs by propidium iodide staining based flow cytometry (reference value: 61.65%); assay type: functional
A549 [14] = assay: Cell cycle arrest in human A549 cells assessed as accumulation at S phase at 0.5 uM after 36 hrs by propidium iodide staining based flow cytometry (reference value: 30.73%); assay type: functional
A549 [15] = assay: Cell cycle arrest in human A549 cells assessed as accumulation at G2/M phase at 0.5 uM after 36 hrs by propidium iodide staining based flow cytometry (reference value: 7.62%); assay type: functional
A549 [16] = assay: Cell cycle arrest in human A549 cells assessed as accumulation at G2/M phase at 5 uM after 36 hrs by propidium iodide staining based flow cytometry (reference value: 7.62%); assay type: functional

Sequence of DNA topoisomerase 2-alpha (Homo sapiens) (P11388 whole entry): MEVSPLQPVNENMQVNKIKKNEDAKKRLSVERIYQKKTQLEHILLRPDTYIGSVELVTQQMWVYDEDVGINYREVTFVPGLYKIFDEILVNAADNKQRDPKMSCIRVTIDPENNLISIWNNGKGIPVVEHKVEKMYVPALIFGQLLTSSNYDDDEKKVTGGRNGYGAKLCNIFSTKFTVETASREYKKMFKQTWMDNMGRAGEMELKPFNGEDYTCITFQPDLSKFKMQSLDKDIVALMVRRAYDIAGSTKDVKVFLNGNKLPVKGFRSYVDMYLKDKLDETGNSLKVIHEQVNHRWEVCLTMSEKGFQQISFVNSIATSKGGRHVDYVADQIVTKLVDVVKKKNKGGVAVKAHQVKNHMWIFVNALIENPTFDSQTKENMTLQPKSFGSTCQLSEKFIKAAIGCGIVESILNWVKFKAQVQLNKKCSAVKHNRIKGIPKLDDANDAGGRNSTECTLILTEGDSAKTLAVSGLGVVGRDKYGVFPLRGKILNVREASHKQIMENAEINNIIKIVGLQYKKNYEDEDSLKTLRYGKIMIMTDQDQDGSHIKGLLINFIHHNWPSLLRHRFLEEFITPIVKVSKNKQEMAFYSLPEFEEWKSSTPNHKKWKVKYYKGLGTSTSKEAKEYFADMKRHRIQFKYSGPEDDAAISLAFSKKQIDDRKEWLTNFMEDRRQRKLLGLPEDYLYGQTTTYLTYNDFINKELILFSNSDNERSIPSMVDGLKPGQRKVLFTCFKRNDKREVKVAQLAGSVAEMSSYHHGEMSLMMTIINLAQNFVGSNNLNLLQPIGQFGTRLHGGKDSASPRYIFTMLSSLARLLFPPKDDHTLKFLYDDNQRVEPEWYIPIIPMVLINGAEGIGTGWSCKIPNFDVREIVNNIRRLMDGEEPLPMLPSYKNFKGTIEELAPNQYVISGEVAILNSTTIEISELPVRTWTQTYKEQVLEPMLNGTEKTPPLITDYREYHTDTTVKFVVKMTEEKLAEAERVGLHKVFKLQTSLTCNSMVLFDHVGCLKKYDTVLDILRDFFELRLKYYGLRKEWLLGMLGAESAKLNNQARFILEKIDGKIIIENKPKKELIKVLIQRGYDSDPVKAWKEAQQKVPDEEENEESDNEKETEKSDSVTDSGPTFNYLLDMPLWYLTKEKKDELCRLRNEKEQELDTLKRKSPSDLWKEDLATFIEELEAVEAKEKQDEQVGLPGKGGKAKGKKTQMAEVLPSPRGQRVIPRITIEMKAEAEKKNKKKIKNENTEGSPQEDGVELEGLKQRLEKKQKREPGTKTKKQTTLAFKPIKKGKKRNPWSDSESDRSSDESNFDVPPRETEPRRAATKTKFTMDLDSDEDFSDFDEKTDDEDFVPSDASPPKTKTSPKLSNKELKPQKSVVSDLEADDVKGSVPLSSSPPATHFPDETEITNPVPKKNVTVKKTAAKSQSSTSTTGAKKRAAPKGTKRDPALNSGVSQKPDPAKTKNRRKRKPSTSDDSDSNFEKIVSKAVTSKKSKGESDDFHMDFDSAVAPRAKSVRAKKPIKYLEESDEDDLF

- inhibition [2]: Active
- inhibition [3]: Active
- Kb (Calf thymus DNA [4]): 1.68 ×10⁵ /M
- Activity (Calf thymus DNA [5]): 10 nm
Structure (SMILES): COc1ccc(CNc2c3ccc(Cl)cc3nc3ccc(OC)cc23)cc1
- IC50 [1]: 6.32 µM
- Activity (A549 [6]): 3.24%
- Activity (A549 [7]): 4.23%
- Activity (A549 [8]): 8.8%
- Activity (A549 [9]): 82.46%
- Activity (A549 [10]): Active
- Activity (A549 [11]): Active
- Activity (A549 [12]): 61.48%
- Activity (A549 [13]): 60.83%
- Activity (A549 [14]): 30.4%
- Activity (A549 [15]): 8.12%
- Activity (A549 [16]): 16.52%
